Laboratory results as given in ChEMBL document CHEMBL3867488 (ACS Med Chem Lett, 2016).

Legend:
[1] = Effect on plasma triglyceride level in cynomolgus monkey at 10 mg/kg, po qd administered via gavage for 14 days measured after 24 hrs of last-dose relative to base line; type: ADME, organism-based, Macaca fascicularis; details: in vivo
How it was run: (§1)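 Cynomolgus monkeys dosed daily for 14 days. On day 14, plasma drug concentration was taken 5 h post-dose. Plasma triglycerides were expressed as % elevation over baseline, with significance tested by ANOVA (p < 0.05).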

[2] = species on record: Macaca fascicularis; experiment: Agonist activity at LXR-beta in cynomolgus monkey whole blood assessed as ABCA1 gene induction by measuring ABCA1 mRNA level after 4 hrs by SYBR-Green dye-based Q-PCR analysis relative to control; type: tissue-based
[3] = Plasma concentration in cynomolgus monkey at 10 mg/kg, po qd administered via gavage for 14 days measured after 5 hrs of last-dose by LC/MS/MS analysis; type: ADME, organism-based, Macaca fascicularis; how it was run: as §1
[4] = test system: Cynomolgus monkey; experiment: In vivo agonist activity at LXR-beta in cynomolgus monkey assessed as induction of ABCG1 gene at 10 mg/kg/day, po qd administered via gavage for 14 days; type: functional, Macaca fascicularis
How it was run: (§2)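 Cynomolgus monkeys dosed daily for 14 days. ABCG1 mRNA induction measured in blood cells on day 14 and expressed as fold change. Plasma drug concentration taken about 5 h post-dose. Plasma triglycerides also measured against baseline, with significance by ANOVA.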

[5] = molecular target: T1, Nuclear receptor subfamily 1 group I member 2 (Homo sapiens, UniProt O75469); experiment: Agonist activity at human PXR expressed in human HepG2 cells assessed as induction of CYP3A4 measured after 24 hrs by AlamarBlue dye-based luciferase reporter gene assay relative to control; type: cell-based; details: hepg2, 24 h
T1 sequence (O75469 whole entry): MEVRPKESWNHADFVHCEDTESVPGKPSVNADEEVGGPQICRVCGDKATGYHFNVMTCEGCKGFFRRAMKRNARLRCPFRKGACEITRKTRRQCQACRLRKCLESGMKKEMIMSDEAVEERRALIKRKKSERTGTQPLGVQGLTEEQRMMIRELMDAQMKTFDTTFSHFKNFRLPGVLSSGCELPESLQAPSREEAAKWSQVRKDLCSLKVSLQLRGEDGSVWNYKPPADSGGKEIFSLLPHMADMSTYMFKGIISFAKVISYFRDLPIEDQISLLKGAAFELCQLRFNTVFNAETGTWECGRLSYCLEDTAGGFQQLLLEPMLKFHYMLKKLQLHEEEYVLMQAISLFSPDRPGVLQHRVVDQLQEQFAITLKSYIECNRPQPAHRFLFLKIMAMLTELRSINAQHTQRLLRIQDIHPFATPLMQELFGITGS

[6] = molecular target: T1, Nuclear receptor subfamily 1 group I member 2; experiment: Agonist activity at human PXR expressed in human HepG2 cells assessed as induction of CYP3A4 measured after 24 hrs by AlamarBlue dye-based luciferase reporter gene assay; type: cell-based
[7] = molecular target: T2, Oxysterols receptor LXR-alpha (Homo sapiens, UniProt Q13133); experiment: Agonist activity at human LXR-alpha expressed in African green monkey CV1 cells measured after 18 to 20 hrs by luciferase reporter gene assay relative to pan agonist 1-(2,4-difluorobenzyl)-2-oxo-6-(4-phenoxyphenyl)-4-(trifluoromethyl)-1,2-dihydropyridine-3-carbonitrile; type: cell-based; details: CV-1, human; read-out: Efficacy
T2 sequence (Q13133 whole entry): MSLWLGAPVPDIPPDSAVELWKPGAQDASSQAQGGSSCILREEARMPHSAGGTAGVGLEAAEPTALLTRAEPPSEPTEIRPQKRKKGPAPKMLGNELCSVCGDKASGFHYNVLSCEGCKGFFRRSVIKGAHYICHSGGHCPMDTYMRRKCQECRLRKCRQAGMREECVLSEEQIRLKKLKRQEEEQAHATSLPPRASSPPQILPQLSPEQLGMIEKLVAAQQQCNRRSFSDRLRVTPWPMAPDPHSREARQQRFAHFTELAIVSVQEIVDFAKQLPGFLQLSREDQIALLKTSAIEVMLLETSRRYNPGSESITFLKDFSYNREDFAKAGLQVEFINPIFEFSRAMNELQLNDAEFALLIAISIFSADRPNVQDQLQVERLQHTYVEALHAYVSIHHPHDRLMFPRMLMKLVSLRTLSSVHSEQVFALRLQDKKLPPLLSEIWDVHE

[8] = molecular target: T3, Oxysterols receptor LXR-beta (Homo sapiens) (UniProt P55055); experiment: Agonist activity at human LXR-beta expressed in African green monkey CV1 cells measured after 18 to 20 hrs by luciferase reporter gene assay relative to pan agonist 1-(2,4-difluorobenzyl)-2-oxo-6-(4-phenoxyphenyl)-4-(trifluoromethyl)-1,2-dihydropyridine-3-carbonitrile; type: cell-based; details: CV-1
T3 sequence (whole entry): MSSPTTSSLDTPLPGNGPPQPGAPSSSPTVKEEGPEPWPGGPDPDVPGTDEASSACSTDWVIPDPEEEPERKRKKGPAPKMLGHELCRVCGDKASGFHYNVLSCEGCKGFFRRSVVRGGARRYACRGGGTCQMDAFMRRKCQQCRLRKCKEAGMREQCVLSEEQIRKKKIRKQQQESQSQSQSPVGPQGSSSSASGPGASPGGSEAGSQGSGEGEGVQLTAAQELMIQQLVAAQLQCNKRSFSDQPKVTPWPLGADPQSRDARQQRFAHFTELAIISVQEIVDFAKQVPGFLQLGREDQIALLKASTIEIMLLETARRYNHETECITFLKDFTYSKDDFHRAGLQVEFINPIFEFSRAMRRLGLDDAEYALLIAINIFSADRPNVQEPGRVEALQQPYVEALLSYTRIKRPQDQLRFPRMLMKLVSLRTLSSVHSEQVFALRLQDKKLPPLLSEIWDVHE

[9] = Effect on plasma triglyceride level in cynomolgus monkey at 3 mg/kg, po qd administered via gavage for 14 days measured after 24 hrs of last-dose relative to base line; type: ADME, organism-based, Macaca fascicularis; details: in vivo; how it was run: as §1
[10] = Plasma concentration in cynomolgus monkey at 1 mg/kg, po qd administered via gavage for 14 days measured after 5 hrs of last-dose by LC/MS/MS analysis; type: ADME, organism-based, Macaca fascicularis; how it was run: as §1
[11] = molecular target: T3, Oxysterols receptor LXR-beta (Homo sapiens); experiment: Agonist activity at LXR-beta in human HeLa cells assessed as induction of ABCA1 by beta-galactosidase/luciferase reporter gene assay relative to control; type: cell-based
How it was run: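 HeLa cells carrying endogenous LXRα and LXRβ receptors, transfected with an ABCA1 LXREx3 reporter construct; agonist-driven reporter induction measured.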

[12] = molecular target: T3, Oxysterols receptor LXR-beta (Homo sapiens); experiment: Agonist activity at LXR-beta in human whole blood assessed as ABCA1 gene induction by measuring ABCA1 mRNA level after 4 hrs by SYBR-Green dye-based Q-PCR analysis relative to pan agonist 2-(4-(5-(5-cyano-1-(2,4-difluorobenzyl)-6-oxo-4-(trifluoromethyl)-1,6-dihydropyridin-2-yl)thiophen-2-yl)-3-methylphenyl)acetic acid; type: tissue-based
[13] = molecular target: Albumin (Homo sapiens, UniProt P02768); experiment: Binding affinity to human serum albumin at 1 uM measured after 4 hrs by equilibrium dialysis method relative to control; type: ADME; details: isolated protein, 4 h, 1 µM
Chain of Albumin (P02768 whole entry): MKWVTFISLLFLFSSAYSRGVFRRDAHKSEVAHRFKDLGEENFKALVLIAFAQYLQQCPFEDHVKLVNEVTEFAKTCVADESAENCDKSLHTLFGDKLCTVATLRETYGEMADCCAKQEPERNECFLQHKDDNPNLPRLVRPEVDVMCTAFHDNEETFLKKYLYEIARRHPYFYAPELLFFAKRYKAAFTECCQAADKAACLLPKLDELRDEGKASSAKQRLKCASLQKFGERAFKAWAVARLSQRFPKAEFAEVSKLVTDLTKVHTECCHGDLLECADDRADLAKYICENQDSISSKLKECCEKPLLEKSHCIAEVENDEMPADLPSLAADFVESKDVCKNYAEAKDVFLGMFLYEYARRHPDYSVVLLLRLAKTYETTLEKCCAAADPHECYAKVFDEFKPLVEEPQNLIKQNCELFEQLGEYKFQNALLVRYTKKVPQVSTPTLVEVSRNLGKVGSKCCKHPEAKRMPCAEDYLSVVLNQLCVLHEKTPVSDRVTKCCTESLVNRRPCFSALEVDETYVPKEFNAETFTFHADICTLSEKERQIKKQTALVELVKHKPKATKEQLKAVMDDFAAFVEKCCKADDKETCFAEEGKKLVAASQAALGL

[14] = Effect on plasma triglyceride level in cynomolgus monkey at 1 mg/kg, po qd administered via gavage for 14 days measured after 24 hrs of last-dose relative to base line; type: ADME, organism-based, Macaca fascicularis; details: in vivo; how it was run: as §1
[15] = molecular target: Alpha-1-acid glycoprotein 1 (Homo sapiens, UniProt P02763); experiment: Binding affinity to human alpha-1-AGP at 1 uM measured after 4 hrs by equilibrium dialysis method relative to control; type: ADME; details: isolated protein, 4 h, 1 µM
Chain of Alpha-1-acid glycoprotein 1 (P02763 whole entry): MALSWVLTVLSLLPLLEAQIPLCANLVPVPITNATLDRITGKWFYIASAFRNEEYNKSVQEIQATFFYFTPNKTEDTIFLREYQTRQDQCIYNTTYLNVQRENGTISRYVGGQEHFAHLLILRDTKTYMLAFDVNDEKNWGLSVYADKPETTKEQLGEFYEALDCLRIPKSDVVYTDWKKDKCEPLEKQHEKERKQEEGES

[16] = Agonist activity at LXR-beta in cynomolgus monkey whole blood assessed as ABCA1 gene induction by measuring ABCA1 mRNA level after 4 hrs by SYBR-Green dye-based Q-PCR analysis; type: tissue-based; details: Macaca fascicularis
[17] = Plasma concentration in cynomolgus monkey at 3 mg/kg, po qd administered via gavage for 14 days measured after 5 hrs of last-dose by LC/MS/MS analysis; type: ADME, organism-based, Macaca fascicularis; how it was run: as §1
[18] = test system: Cynomolgus monkey; experiment: In vivo agonist activity at LXR-beta in cynomolgus monkey assessed as ABCG1 gene induction by measuring total RNA level at 1 mg/kg, po qd administered via gavage for 14 days measured after 5 to 6 hrs of last-dose relative to control; type: functional, Macaca fascicularis; how it was run: as §2
[19] = Apparent elimination half life in iv dosed cynomolgus monkey; type: ADME, organism-based, Macaca fascicularis; details: in vivo
[20] = test system: Cynomolgus monkey; experiment: In vivo agonist activity at LXR-beta in cynomolgus monkey assessed as ABCG1 gene induction by measuring total RNA level at 3 mg/kg, po qd administered via gavage for 14 days measured after 5 to 6 hrs of last-dose relative to control; type: functional, Macaca fascicularis; how it was run: as §2

SMILES	Activity [1]	Efficacy [2]	concentration at 5 h [3]	fold change (FC) [4]	Activity [5]	EC50 [6]	Emax [7]	Efficacy [8]	Activity [9]	concentration at 5 h [10]	Efficacy [11]	Efficacy [12]	PB [13]	Activity [14]	PB [15]	EC50 [16]	concentration at 5 h [17]	fold change (FC) [18]	betat1/2(app) [19]	fold change (FC) [20]
O=S(=O)(c1ccccc1)N(CC(F)(F)F)c1ccc(C(O)(C(F)(F)F)C(F)(F)F)cc1 [T091317]	140%	100%	0.2 µM	6	–	–	–	–	–	–	–	–	–	–	–	–	–	–	–	–
CC(C)(O)c1cn(-c2ccc(-c3cc(F)c(CO)c(S(C)(=O)=O)c3)cc2)c(C(C)(C)c2cccc(F)c2Cl)n1	–	29%	–	–	85%	3 µM	12%	68%	58%	0.085 µM	16%	34%	94.4%	2%	87.6%	0.052 µM	0.31 µM	4	10 to 12 h	10
